Screening results as filed in PubChem.
HSF1 inh – HSF1 inhibition | 300,000 tested, 0.77% active | NIH3T3-HGL HSE-luciferase, MG132-induced, luminescence 8 h; active compounds read low | activity change, negative = inhibition, % at 7.5 µM (by protocol) | AID 2098;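 active = more than half of replicate wells show activity change below -50%, luminescence cut by over half; inconclusive = some wells, but at most half, below -50%; inactive = no replicate well below -50%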;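 note: luciferase reports HSF-1 transcriptional activity via heat shock element; 0% = median of DMSO wells and -100% = zero luminescence signal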
core dimer inh – blocks dimerization of HCV core protein. TR-FRET GST/Flag-core106 dimerization, 1536-well. 300,000 tested, 0.33% active. inhibition, % at 5 µM;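 active = inhibition above the mean of all tested compounds plus 3 SD, set per screening campaign, cut at about 45% in these data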
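Assay system: tagged HCV core106 pair (GST and Flag); medium: KF-containing HEPES buffer, pH 7.45, DTT, CHAPS, BSA; also added: Eu donor and XL665 acceptor anti-tag antibodies; dosing: 5 µM single dose; timing: compound-protein-antibody incubation 4 h at 22.5 °C; signal: TR-FRET 671 and 617 nm emission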
PHOSPHO1 block – blocks human PHOSPHO1 phosphatase activity | recombinant PHOSPHO1, absorbance phosphatase assay | 290,000 tested, 1.1% active | inhibition, % at 13.3 µM; in the data active = inhibition above about 60%
AI-2 QS mod – modulators of Vibrio harveyi AI-2 quorum sensing system; Vibrio harveyi JMH597 AI-2 luminescence/OD600 ratio, 9 h; active compounds read low; strain lacks LuxN and CqsS sensors; 0 = neutral-control median; activity change, % at 7.5 µM; 300,000 tested, 0.4% active; AID 2094; in the data active = activity change below about -75%, passing the limit was not always enough; inconclusive = no clear call, values can overlap the other calls;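 note: luminescence divided by OD600 gain over 9 h not by final OD600 alone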
ALR inh – human ALR oxidase inhibition via reduced H2O2; purified ALR, DTT oxidation, H2O2 HRP-luminol luminescence; 290,000 tested, 3.8% active; inhibition, % (test concentration not listed);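 active = mean replicate inhibition above about 79%, with every replicate also reaching it, limit read from the data; inconclusive = only one of the two criteria met; inactive = mean below limit and not every replicate reaching it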
Target sequence (P55789 whole entry, looked up): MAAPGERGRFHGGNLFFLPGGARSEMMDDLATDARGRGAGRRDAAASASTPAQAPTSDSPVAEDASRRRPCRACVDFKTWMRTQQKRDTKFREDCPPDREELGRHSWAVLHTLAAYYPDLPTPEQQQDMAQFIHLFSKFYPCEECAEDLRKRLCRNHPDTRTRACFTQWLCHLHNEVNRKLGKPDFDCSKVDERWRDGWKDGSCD
HSF-1 act – increases HSF-1 driven luciferase reporter signal; activation, % at 9 µM; 300,000 tested, 1.7% active; NIH3T3-HGL HSF-1 luciferase reporter, MG132, 8 h; 100% = twice DMSO control signal;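 active = mean replicate activation of at least 50% with a set share of replicates each reaching 50%; inconclusive = only one of those two conditions met; inactive = mean below 50% and too few replicates reaching it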;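 note: 0% = median of the neutral control wells and 100% = twice that signal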
Active calls of the source: *; ? = inconclusive; . = not tested or not shown. Compounds with a hit are over-represented: about 6.8% of the library has one in this group of screens.

SMILES	HSF1 inh	core dimer inh	PHOSPHO1 block	AI-2 QS mod	ALR inh	HSF-1 act
C(=N\Nc1nc2ccccc2[nH]1)/c1ccc2ncccc2c1	15	-15	3	6	13	41
COc1ccc(OCCSc2nnc3sc4ccccc4n23)cc1	2	0	77*	7	-3	2
O=C(CNS(=O)(=O)c1ccc(Br)s1)NCc1ccc(F)cc1	3	-16	19	-1	-6	31
CC(=O)c1ccc(OCCCCCCCOc2ccc(C(C)=O)cc2)cc1	-5	-2	10	23	-3	-13
N#Cc1ccsc1NC(=O)COc1ccc(-c2nnco2)cc1	1	96*	12	3	-3	-16
COc1cc(NC(=O)c2cc3c(C)nc4ccccc4c3o2)cc(OC)c1OC	-51*	8	7	-4	.	-52
CC1CCN(C(=O)Nc2ccc3nsnc3c2)CC1	23	1	22	20	-23	57*
N#C/C(=C\c1ccc[nH]1)C(=O)c1ccccc1	1	-17	60	-6	-4	7
O=C(NCc1nnnn1-c1ccc(F)c(F)c1)c1ccc2c(c1)OCO2	1	-2	.	8	-3	-4
O=C(c1cccc(Cl)c1)N1CCCc2ccccc21	-11	-8	15	-10	-4	-12
O=C(CCNS(=O)(=O)c1ccccc1F)OCc1ccccc1Cl	.	.	.	.	-6	.
Cc1csc(NC(=O)CSc2nc(=O)n(CCN(C)C)c3c2CCCC3)n1	-4	-3	.	13	98*	-5
CCOC(=O)c1c(NC(=O)CNCCO)sc(C)c1C	2	3	14	6	6	-8
Cc1ccc(-n2nc3c(c2NC(=O)c2ccc(Br)o2)CSC3)c(C)c1	-7	17	14	28	-6	9
CCOCc1nnc(NC(=O)c2cc(Cl)ccc2OC)s1	8	-1	97*	17	-15	17
O=C(NCCCN1CCOCC1)c1ccccc1N1C(=O)[C@@H]2Cc3c([nH]c4ccccc34)C(c3cccc(Cl)c3)N2C1=O (stereo partly specified)	2	-11	29	-8	28	-1
CCn1c(N2CCN(CC(=O)c3c[nH]c4ccccc34)CC2)nc2c1c(=O)[nH]c(=O)n2C	3	3	74*	4	-5	17
CCOC(=O)c1ccccc1NC(=O)CSc1nc2ccccc2o1	23	0	11	6	-4	19
CN(C)c1ccc(/C=N/NC(=O)CCC(=O)NCc2ccccc2)cc1	-15	-8	9	23	87*	-17
Cc1ccc(C(=O)CSc2ccc(-c3cccnc3)nn2)cc1	4	-1	-29	39	-1	7
CC(=O)O[C@@H]1[C@@H](O)[C@@H](O)[C@H](Oc2c(-c3ccc(O)cc3)oc3c(CC=C(C)C)c(O)cc(O)c3c2=O)O[C@H]1C	2	-11	.	30	.	-6
O=C1NC(=S)N/C1=C/c1cccn1-c1ccc([N+](=O)[O-])cc1	-1	59*	6	33	51	3
CC1=CC(=O)c2c(O)ccc(O)c2C1=O	.	70*	28	.	-10	.
Cc1nc(-c2ccc(S(=O)(=O)N3CCOCC3)cc2)cs1	-2	4	33	26	93*	3
COc1ccc(OC)c(NS(=O)(=O)c2ccc3c(c2)C(C)(C)C(=O)N3C)c1	0	0	-88	38	-126	0
CSc1ccc(NC(=O)Nc2ccc(C(=O)NCC(=O)O)cc2)cc1	-5	.	34	2	98*	-6
CC(=O)N1CCc2cc(S(=O)(=O)NC(Cc3ccccc3)C(=O)O)ccc21 (stereo unspecified)	-4	5	24	6	-12	-22
Nn1c(COc2cccc(Br)c2)nnc1SCC(=O)N1CCc2ccccc2C1	-6	12	82*	44	.	-1
COc1cc2c(cc1OC)C(c1ccc3c(c1)OCO3)C1=C(CC(C)(C)CC1=O)N2 (stereo unspecified)	6	-2	33	27	98*	4
